Bioassay records deposited in PubChem BioAssay by several laboratories.
STAT1 act – activators of IFN-gamma induced STAT1 signaling. NIH 3T3 STAT1-luciferase reporter, luminescence; 100% = IFN-gamma alone, no compound. 200,000 tested, 2.6% active. activation (% of control), % at 5.5 µM;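 active = activation above the screen-wide mean activation plus 3 SD, cut at about 130% in these data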
NF-kB expr up – compounds increasing NF-kB expression in human neuronal cells. NF-kB reporter expression; hits give high values. fold change at 12.5 µM. AID 1239. 190,000 tested, 1.6% active; in the data active = fold change above about 3.3
STAT1 inh – STAT1 signaling inhibition | inhibition, % at 5.5 µM | NIH 3T3 STAT1-luciferase reporter, IFN-gamma, luminescence | 200,000 tested, 0.35% active;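 active = inhibition above a set limit, the mean inhibition across all tested compounds plus 3 SD, cut at about 34% in these data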
STAT3 inh – STAT3 signaling inhibition. U3A cells, IL-6 STAT3-luciferase reporter, luminescence; host cell line lacks STAT1. inhibition, % at 5.5 µM. 190,000 tested, 0.89% active. AID 862;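 active = inhibition above the mean inhibition across all screened compounds plus 3 SD, cut at about 44% in these data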
STAT3 activator – increases IL-6 driven STAT3 reporter signal; U3A cells, IL-6 STAT3-luciferase reporter, luminescence; 100% = signal with IL-6 EC80 alone; activation (% of control), % at 5.6 µM; 190,000 tested, 0.91% active; AID 871;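 active = activation above the screen-wide mean of compound activation plus 3 SD, cut at about 130% in these data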
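System – human U3A cells carrying STAT3-luciferase construct · Probe or stimulus – Interleukin-6, 33 ng/mL · Schedule – compound 1 h, then IL-6 6 h at 37 °C · Signal – luminescence from STAT3-driven luciferase reporter · Evaluation – percent of IL-6-only median luminescence · Benchmarks – IL-6-only high control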
APP 5'UTR act – APP 5'UTR luciferase reporter activation | 190,000 tested, 1% active | SH-SY5Y APP 5'UTR luciferase reporter, luminescence; zero percent = DMSO vehicle wells | AID 1276 | activation, % at 2 µM;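 active = activation above a set limit, based on mean plus 3 SD of controls, cut at about 140% in these data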
STAT1 activ conf – STAT1 activation, confirmation assay | shares compounds with STAT1 act | activation (% of control), % at 5.7 µM | 1,200 tested, 97% active | NIH 3T3 STAT1-luciferase reporter, IFN-gamma potentiation, luminescence; 100% = IFN-gamma EC80 alone, no compound;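 active = activation above a set limit carried over from the earlier primary STAT1 screen, cut at about 140% in these data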
NFkB act STAT1ct – activates NF-kappaB, counter-screen to STAT1 activators; shares compounds with STAT1 act; HEK293T NF-kB luciferase reporter, TNF-alpha stimulated, luminescence; 100% = TNF-alpha with vehicle only; activation (% of control), % at 5.7 µM; 1,200 tested, 43% active; AID 1306;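 active = activation above the mean of solvent-only control wells plus 3 SD, set per campaign, cut at about 130% in these data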;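 also: TNF-alpha given at a submaximal dose yielding about 80% of full reporter signal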
STAT3 act STAT1c – activates human STAT3, counter-screen to STAT1 activators | shares compounds with STAT1 act | U3A cells STAT3-luciferase reporter, IL-6, luminescence; cells lack STAT1; 100 = IL-6 alone, no compound effect | activation (% of control), % at 5.7 µM | 1,200 tested, 46% active | AID 1316;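 active = activation above the solvent-only control well mean plus 3 SD, set per plate batch, cut at about 110% in these data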;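 also: higher means more STAT3 reporter activation so hits are non-selective activators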
Large screens that a line does not name were inactive (follow-up assays come after a bar, where shown). This is a sample that favours compounds with a hit; in the whole collection about 5.1% have one here.

Cc1ccc2cc(CCNC(=O)c3ccco3)c(=O)[nH]c2c1C	STAT1 act 156, NF-kB expr up 3.9 | STAT1 activ conf 201 | NFkB act STAT1ct 138 | STAT3 act STAT1c 121
Cc1ccc2nc3sc(C(=O)Nc4ccc(N5CCOCC5)cc4)c(N)c3cc2c1	none
O=C(Oc1ccc([N+](=O)[O-])cc1)c1cncc(Br)c1	none
CS(=O)(=O)N1CCN(c2ccc(NC(=O)c3ccc([N+](=O)[O-])o3)cc2)CC1	STAT1 act 159.9 | STAT1 activ conf inactive | NFkB act STAT1ct inactive | STAT3 act STAT1c inactive
Cc1cc(NC(=O)Nc2ccccc2F)ccc1Br	STAT1 act 181.1, NF-kB expr up 6.66, APP 5'UTR act 212.7 | STAT1 activ conf 231.8 | NFkB act STAT1ct 141.1 | STAT3 act STAT1c 111.6
Cc1ccc2c(c1)C(=NC1CCCCC1)c1cc3ccccc3nc1-2	STAT1 act 191.5, NF-kB expr up 5.27, APP 5'UTR act 178.5 | STAT1 activ conf 208.2 | NFkB act STAT1ct inactive | STAT3 act STAT1c 149.8
Cc1ccc(/C=C2/CCc3c([nH]c4ccccc34)C2=O)cc1	STAT1 act 161, APP 5'UTR act 156 | STAT1 activ conf 188 | NFkB act STAT1ct 141 | STAT3 act STAT1c 114
Cc1ccc2nc(NC(=O)CCn3cccc3)sc2c1	STAT1 act 152 | STAT1 activ conf 141 | NFkB act STAT1ct inactive | STAT3 act STAT1c inactive
O=C(Nc1ccc(Nc2ccccc2)cc1)N1CCOCC1	none
O=[N+]([O-])c1ccc(COn2nnc3ccccc32)cc1	none
NC(N)=Nc1nc2cc([N+](=O)[O-])ccc2o1	none
O=C(COc1ccccc1Cl)Nc1ccc(Cl)cn1	STAT1 act 151, NF-kB expr up 6.8, APP 5'UTR act 198 | STAT1 activ conf 198 | NFkB act STAT1ct inactive | STAT3 act STAT1c inactive
O=C1CC(c2ccco2)CC(O)=C1C=Nc1cc(Cl)ccc1Cl (centres undefined)	none
O=C(O)c1ccc(N=NN2CCCCCC2)cc1	STAT1 act 156.7 | STAT1 activ conf 166.3 | NFkB act STAT1ct inactive | STAT3 act STAT1c 120.2
Cc1cccc(/N=C/c2nc(-c3ccccc3Br)oc2O)n1	none
Cc1ccc(C(=O)n2c(-c3ccccc3)cnc2SCC(=O)Nc2ccc(C)cc2C)cc1	none
C/C(=N\NC(=O)c1cccs1)C(C)(C)C	STAT1 act 158.5 | STAT1 activ conf inactive | NFkB act STAT1ct inactive | STAT3 act STAT1c 113.0
COC(=O)c1cc(C#N)c(Oc2ccc(F)cc2)nc1C	none
CCN1CCN(c2ccc(NC(=O)c3ccc(F)cc3)cc2Cl)CC1	none
COc1ccc(OCCC(=O)OCC(=O)c2ccc[nH]2)cc1	none (no result: NF-kB expr up)
COCCNc1nc(-c2cc3ccccc3o2)cs1	STAT1 act 194, NF-kB expr up 8.1, APP 5'UTR act 180 | STAT1 activ conf 230 | NFkB act STAT1ct inactive | STAT3 act STAT1c inactive
Cc1cc2cc(CCNC(=O)c3cccs3)c(=O)[nH]c2cc1C	STAT1 act 151 | STAT1 activ conf 176 | NFkB act STAT1ct inactive | STAT3 act STAT1c inactive
COc1cc(C(=O)NCC(=O)N/N=C/c2ccc(OC(=O)c3ccco3)cc2)cc(OC)c1OC	none
COc1ccc(C(=O)Nc2ccc3cn[nH]c3c2)c(OC)c1	STAT1 act 164 | STAT1 activ conf 185 | NFkB act STAT1ct 134 | STAT3 act STAT1c 116
CC(C)(C)C1CCC(=NNC(=O)c2ccccc2-n2cccc2)CC1 (centres undefined)	none
COc1ccc(NC(=O)Nc2ccc(Br)cn2)cc1	STAT1 act 169 | STAT1 activ conf 160 | NFkB act STAT1ct inactive | STAT3 act STAT1c inactive
CCCCNC(=O)C1=C(N)C(C(=O)Nc2ccc(C)c(S(=O)(=O)N3CCCCC3)c2)SC1=Nc1ccc(C)cc1C (centres undefined)	none
N/C(=N\OC(=O)c1ccc2c(c1)OCO2)c1cccc([N+](=O)[O-])c1	STAT1 act 153.4 | STAT1 activ conf 197.8 | NFkB act STAT1ct inactive | STAT3 act STAT1c 117.8
O=C(O/N=C1/CCCc2occc21)c1ccc(F)cc1	none
COc1ccc(C(=O)NC(=S)Nc2ccc(N3CCOCC3)c(Cl)c2)cc1[N+](=O)[O-]	none
CCOC(=O)/C=C/COc1ccccc1[N+](=O)[O-]	STAT1 act 154 | STAT1 activ conf 146 | NFkB act STAT1ct inactive | STAT3 act STAT1c inactive
CC(C)OCCCNC(=O)Cc1ccc(Br)cc1	none
O=C(NCCc1cccs1)c1ccc(Cl)c(Cl)c1	STAT1 act 159.4, NF-kB expr up 3.77 | STAT1 activ conf 163.7 | NFkB act STAT1ct inactive | STAT3 act STAT1c inactive
O=C(Nc1ccc(N2CCCC2)c(Cl)c1)c1ccc([N+](=O)[O-])o1	STAT1 act 158.9, NF-kB expr up 4.27 | STAT1 activ conf inactive | NFkB act STAT1ct 133.5 | STAT3 act STAT1c inactive
O=C(Nc1ccc(N2CCOCC2)c(Cl)c1)c1cc2ccccc2o1	STAT1 act 169.9 | STAT1 activ conf 178.7 | NFkB act STAT1ct inactive | STAT3 act STAT1c inactive
c1ccc2c(c1)Cn1c-2nc2ccccc21	STAT1 act 158, NF-kB expr up 4.7 | STAT1 activ conf 189 | NFkB act STAT1ct inactive | STAT3 act STAT1c inactive
COc1ccc(C(=O)c2oc3ccc(OC)cc3c2N)cc1	STAT1 act 151, NF-kB expr up 5.9, APP 5'UTR act 190 | STAT1 activ conf 139 | NFkB act STAT1ct 148 | STAT3 act STAT1c 111
O=C(Nc1nc(-c2cccs2)cs1)c1ccco1	STAT1 act 159, NF-kB expr up 3.6, APP 5'UTR act 196 | STAT1 activ conf 173 | NFkB act STAT1ct 134 | STAT3 act STAT1c inactive
CC(=O)c1c(C)nc(-c2ccc(Cl)cc2)nc1N	STAT1 act 152 | STAT1 activ conf 175 | NFkB act STAT1ct 140 | STAT3 act STAT1c 146
CCCNCc1cc(OC)c(OCc2ccccc2)cc1Br	none (no result: NF-kB expr up)
Cc1ccc(NC(=O)c2cc(-c3ccccc3)nn2-c2ccccc2)cc1	none
COc1ccc(C(=O)c2c[nH]c(C(=O)N=CN(C)C)c2)cc1	none
Cc1ccc(C(=O)Nc2ccc(S(=O)(=O)N3CCOCC3)cc2)cc1	none
Cn1ncc(Br)c1C(=O)Nc1ccc(Br)cn1	none
O=C1c2ccccc2S(=O)(=O)N1CC1CC(c2ccccc2Cl)=NO1 (centres undefined)	STAT1 act 161, NF-kB expr up 4.9 | STAT1 activ conf 198 | NFkB act STAT1ct inactive | STAT3 act STAT1c 126
COc1cccc(C(=O)Nc2cccc(C(C)=O)c2)c1	none
